The source of these data is ChEMBL document CHEMBL3352243, “Ligand-based virtual screening identifies a family of selective cannabinoid receptor 2 agonists” (Bioorg Med Chem, 2015).

A short description of series [1]: Aqueous kinetic solubility of the compound at pH 7 at 37 degC by turbidimetric assay. Format: physicochemical. The settings on record: read-out: Kinetic_solubility. The gist of the method: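 Turbidimetric method: DMSO dilutions added to phosphate-buffered saline pH 7.4 at final 1, 3, 10, 30, 100 μM (1% DMSO), 7 replicates per concentration. Incubated 2 h at 37 °C, then absorbance read at 620 nm. Value is the mid-point of the precipitation range between upper and lower solubility limits.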

For series [2], the target named is T1, Cannabinoid receptor 2 (Homo sapiens, UniProt P34972). The series is described as follows: Agonist activity at human CB2R expressed in CHO cells assessed as reduction in forskolin-induced cAMP accumulation at 3 uM by beta-galactosidase based complementation immunoassay. More on the design: reference not given here. Format: functional, cell-based. The essentials: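 CHO-K1 cells expressing hCB2R, 15,000 per well, incubated overnight at 37 °C, 5% CO2, then anti-cAMP antibody added. Test agent at single concentration with 20 μM forskolin (0.2% DMSO final), 30 min at 37 °C. Lysis/substrate 1 h, then EA reagent 3 h, both at rt in the dark; luminescence read and expressed as % of forskolin+solvent control wells.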
Target sequence in this assay (P34972 whole entry): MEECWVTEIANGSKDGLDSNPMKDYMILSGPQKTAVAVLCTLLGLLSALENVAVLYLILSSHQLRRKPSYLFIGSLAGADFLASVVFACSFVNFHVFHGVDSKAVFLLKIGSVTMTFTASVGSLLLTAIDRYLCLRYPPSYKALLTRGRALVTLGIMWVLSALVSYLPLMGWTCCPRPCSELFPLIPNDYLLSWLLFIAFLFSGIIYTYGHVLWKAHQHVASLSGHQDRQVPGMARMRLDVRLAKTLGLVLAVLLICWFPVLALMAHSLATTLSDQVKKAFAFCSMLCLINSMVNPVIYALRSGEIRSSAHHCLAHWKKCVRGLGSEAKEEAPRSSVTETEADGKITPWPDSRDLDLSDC
(In general: Changes in cAMP serve as a functional read-out for many G protein-coupled receptors.)

Series [3] has as its target T1, Cannabinoid receptor 2. Description: Agonist activity at human CB2R expressed in CHO cells assessed as reduction in forskolin-induced cAMP accumulation at 1 uM by beta-galactosidase based complementation immunoassay. More on the design: reference not given here.
Target sequence in this assay (P34972 whole entry, looked up): as the sequence (P34972 whole entry) above
Series [4] has as its target T1, Cannabinoid receptor 2. The series is described as follows: Agonist activity at human CB2R expressed in CHO cells assessed as reduction in forskolin-induced cAMP accumulation by beta-galactosidase based complementation immunoassay. Type of series: functional, cell-based. The essentials: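 hCB2R CHO-K1 cells plated overnight at 37 °C, 5% CO2; anti-cAMP antibody added, then compound (final 0.2% DMSO) with 20 μM forskolin for 30 min at 37 °C. Lysis/substrate 1 h, then EA detection reagent 3 h at room temperature; luminescence read and normalised to forskolin+solvent wells (100%). EC50 by 4-parameter nonlinear fit of pooled 3–4 independent experiments.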
Target sequence in this assay (P34972 whole entry): as above

Series [5] deals with T1, Cannabinoid receptor 2. Description: Displacement of [3H]WIN-55212-2 from human CB2R expressed in CHO cells. Type of series: cell-based. The gist of the method:
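Membranes from CHO cells expressing hCB2R incubated with test compound and tritiated WIN-55212 (0.8 nM), 2 h, 37 °C. Non-specific binding defined with 5 μM WIN-55212. Scintillation counting of bound ligand; Ki via Cheng–Prusoff with radioligand Kd; duplicate.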
Target sequence in this assay (P34972 whole entry): as above
For orientation: Loss of bound radioactivity is the signal in a displacement assay; it reports binding, not function.

For series [6], the target named is T2, Cannabinoid receptor 1 (Homo sapiens, UniProt P21554). Description: Displacement of [3H]CP55940 from human CB1R expressed in CHO cells. Type of series: cell-based. The essentials:
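Membranes from CHO cells expressing hCB1R incubated with test compound and [3H]CP 55,940 (0.5 nM) for 2 h at 37 °C. Non-specific binding defined with 10 μM WIN-55212. Bound radioligand measured by scintillation counting. Ki from Cheng–Prusoff using radioligand Kd; run in duplicate.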

In series [7] the target is T2, Cannabinoid receptor 1. The series is described as follows: Agonist activity at human CB1R expressed in CHO cells assessed as reduction in forskolin-induced cAMP accumulation by beta-galactosidase based complementation immunoassay. Format: functional, cell-based. The gist of the method: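 CHO-K1 cells expressing hCB1R, 15,000 per well, incubated overnight at 37 °C, 5% CO2, then given anti-cAMP antibody. Compounds were added with 20 μM forskolin (final DMSO 0.2%) for 30 min at 37 °C. Lysis/substrate step 1 h and EA detection 3 h, both at rt in the dark, then luminescence read.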

A further series deals with Liver. Description: Half life in mouse liver microsomes in presence of NADPH by LC-MS/MS method. Format: ADME. The gist of the method:
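Mouse liver microsomes incubated with compound at 37 °C with NADPH. Reactions stopped with methanol containing internal standard, centrifuged, supernatant analysed by LC–MS/MS.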

pEC50, pKi: −log10 of the molar value. Values after ≈ are worked out from the molar mass of the structure shown.

T2 sequence (P21554 whole entry): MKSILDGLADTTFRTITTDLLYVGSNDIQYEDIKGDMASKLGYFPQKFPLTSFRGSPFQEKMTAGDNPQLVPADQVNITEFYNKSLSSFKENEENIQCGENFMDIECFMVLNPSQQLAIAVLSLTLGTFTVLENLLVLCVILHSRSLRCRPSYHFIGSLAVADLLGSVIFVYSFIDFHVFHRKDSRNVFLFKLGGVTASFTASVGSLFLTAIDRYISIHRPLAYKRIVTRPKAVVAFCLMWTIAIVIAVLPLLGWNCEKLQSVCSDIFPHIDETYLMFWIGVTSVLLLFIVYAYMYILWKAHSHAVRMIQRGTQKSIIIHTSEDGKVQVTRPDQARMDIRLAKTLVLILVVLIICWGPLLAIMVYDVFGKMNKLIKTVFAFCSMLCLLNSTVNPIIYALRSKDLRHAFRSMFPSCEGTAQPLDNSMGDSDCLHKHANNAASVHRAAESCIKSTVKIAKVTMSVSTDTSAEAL

A word on the pEC50: it is the negative decadic logarithm of the EC50, by convention in mol/L. For the compound `CCCCSc1nnc2c(n1)[nH]c1ccccc12`, the solubility kinetic in series [1] came out at 2 µM (≈ 0.517 µg/mL). The figures for the Activity on Cannabinoid receptor 2 [2] and on Cannabinoid receptor 2 [3] were 57.2% and 52.1%, respectively. Moreover, the pEC50 at Cannabinoid receptor 2 [4] is 6.53.

In the case of `COC(=O)CCCC(=O)n1c2ccccc2c2nnc(SCc3ccccc3C#N)nc21`, the solubility kinetic in series [1] came out at 3.75 µM (≈ 1.67 µg/mL). Besides, the pEC50 on Cannabinoid receptor 2 [4] was 7.38.

In general, pKi refers to the Ki on a negative log10 scale, so that one unit is a factor of ten. Regarding `N#Cc1ccccc1CSc1nnc2c3ccccc3n(C(=O)c3ccno3)c2n1`, the solubility kinetic in series [1] stood at 6.5 µM (≈ 2.68 µg/mL). Also, the figures for the pKi at Cannabinoid receptor 2 [5] and at Cannabinoid receptor 1 [6] were 6.35 and less than 4.22, respectively. Also, the pEC50 on Cannabinoid receptor 2 [4] is 7.72.

As to `COC(=O)CCC(=O)n1c2ccccc2c2nnc(SCc3ccccc3C#N)nc21`, in series [1], the solubility kinetic came to 3.75 µM (≈ 1.62 µg/mL). Besides, the pKi was 6.44 at Cannabinoid receptor 2 [5] and less than 4.22 at Cannabinoid receptor 1 [6]. Moreover, the pEC50 on Cannabinoid receptor 2 [4] was 7.32.

On to `N#Cc1ccccc1CSc1nnc2c3ccccc3n(C(=O)c3ccccc3)c2n1`, for which the solubility kinetic in series [1] was 2 µM (≈ 0.843 µg/mL). The pKi at Cannabinoid receptor 2 [5] was 6.52; on Cannabinoid receptor 1 [6], less than 5.00. Also, the pEC50 on Cannabinoid receptor 2 [4] was 6.95.

For `N#Cc1ccccc1CSc1nnc2c3ccccc3n(Cc3ccccc3)c2n1`, the pEC50 is 5.81 on Cannabinoid receptor 1 [7] and 6.67 on Cannabinoid receptor 2 [4]. Besides, in the series with Liver, the t1/2 is given as less than 5 min. Further, the pKi at Cannabinoid receptor 2 [5] is 7.96; at Cannabinoid receptor 1 [6], 7.21.

In the case of `N#Cc1ccccc1CSc1nnc2c(n1)[nH]c1ccccc12`, the solubility kinetic in series [1] was found to be 3.75 µM (≈ 1.19 µg/mL). Further, the pEC50 at Cannabinoid receptor 1 [7] was less than 4.52; on Cannabinoid receptor 2 [4], 6.95. Further, the t1/2 in the series on Liver was found to be 46 min. Besides, the pKi on Cannabinoid receptor 2 [5] was 6.45; at Cannabinoid receptor 1 [6], less than 4.22.

Regarding `N#Cc1ccccc1CSc1nnc2c3ccccc3n(C(=O)N3CCOCC3)c2n1`, the solubility kinetic in series [1] amounted to 10.5 µM (≈ 4.52 µg/mL). Also, on Cannabinoid receptor 2 [4], the pEC50 was 7.04.
